Source: ChEMBL document CHEMBL2029208 (Bioorg Med Chem, 2012)
≈ marks a conversion by molar mass, not a printed value. Calls of active or inactive are those of the source. The calls are words filed in the database; no cut-off is given here.

Assays:
[1] = molecular target: T1, Bifunctional epoxide hydrolase 2 (Homo sapiens, UniProt P34913);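 further: recombinant enzyme with CMNPC substrate, fluorescence readout of 6-methoxy-2-naphthaldehyde formed over a 10 min reaction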
T1 sequence (P34913 whole entry): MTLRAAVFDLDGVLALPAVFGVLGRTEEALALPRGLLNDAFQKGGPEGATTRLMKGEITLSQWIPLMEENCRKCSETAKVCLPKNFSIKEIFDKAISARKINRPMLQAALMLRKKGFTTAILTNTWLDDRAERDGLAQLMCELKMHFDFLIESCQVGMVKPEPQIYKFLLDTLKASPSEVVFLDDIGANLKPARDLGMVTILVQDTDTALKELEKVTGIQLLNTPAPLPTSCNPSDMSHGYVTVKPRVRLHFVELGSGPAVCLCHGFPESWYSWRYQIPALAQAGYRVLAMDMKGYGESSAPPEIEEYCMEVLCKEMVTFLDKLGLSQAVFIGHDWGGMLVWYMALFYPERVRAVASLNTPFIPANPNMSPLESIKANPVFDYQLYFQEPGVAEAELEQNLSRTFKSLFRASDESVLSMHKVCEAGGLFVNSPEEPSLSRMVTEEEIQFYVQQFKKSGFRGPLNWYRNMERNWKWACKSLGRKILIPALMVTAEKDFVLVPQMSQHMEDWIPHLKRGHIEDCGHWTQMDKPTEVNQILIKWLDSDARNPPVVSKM

[2] = tested on: Mycobacterium tuberculosis; test: microbe, parasite or virus in culture; assay type: functional; details: H37Ra
[3] = tested on: Mycobacterium tuberculosis; test: Antimycobacterial activity against Mycobacterium tuberculosis H37Ra infected in gamma interferon-knockout mouse assessed as reduction in spleen CFU load at 25 mg/kg, po BID dosage beginning at 15 post infection for 9 days (reference value: 7.30 +/- 0.09 log10CFU); assay type: functional
[4] = tested on: Mycobacterium tuberculosis; test: Antimycobacterial activity against Mycobacterium tuberculosis H37Ra infected in gamma interferon-knockout mouse assessed as reduction in lung CFU load at 25 mg/kg, po BID dosage beginning at 15 post infection for 9 days (reference value: 8.86 +/- 0.02 log10CFU); assay type: functional
[5] = tested on: Mycobacterium tuberculosis; test: Inhibition of Mycobacterium tuberculosis epoxide hydrolase E expressed in Escherichia coli BL21AI cells using cyano(6-methoxy-2-napthalenyl)methyl[(2,3)-3-phenyloxiranyl] methyl ester carbonate as substrate at 10 nM preincubated for 10 mins before substrate addition measured after 30 mins by spectrofluorometric analysis
[6] = mycobacterium tuberculosis h37ra, cytosol, 5 µM
[7] = tested on: Mycobacterium tuberculosis; test: Antimycobacterial activity against Mycobacterium tuberculosis H37Ra at 10 uM; assay type: functional, organism-based
[8] = Drug uptake in mouse serum at 140 mg/kg, po administered in 30% Captisol measured after 2 hrs by LC-MS/MS analysis; assay type: ADME, organism-based; parameters: dose 140 mg/kg, route oral; details: read-out: Drug uptake
Outline: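 Non-genetically modified mice were dosed at 140 mg/kg in 30% Captisol by gavage. Blood was clotted for at least 1 h and spun at ~3000g for 15 min, and serum was frozen at −70°C. Serum was diluted 4:1 with methanol containing warfarin (final 5 μM) as internal standard and centrifuged. Samples were quantified by LC/MS against a 7-point calibration curve.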

[9] = tested on: Mycobacterium tuberculosis; test: Antimycobacterial activity against Mycobacterium tuberculosis H37Ra infected in gamma interferon-knockout mouse assessed as reduction in lung CFU load at 150 mg/kg, po BID dosage beginning at 15 post infection for 9 days (reference value: 8.86 +/- 0.02 log10CFU); assay type: functional
[10] = tested on: Mycobacterium tuberculosis; test: Antimycobacterial activity against Mycobacterium tuberculosis H37Ra infected in gamma interferon-knockout mouse assessed as reduction in spleen CFU load at 150 mg/kg, po BID dosage beginning at 15 post infection for 9 days (reference value: 7.30 +/- 0.09 log10CFU); assay type: functional

| Compound | IC50 [1] | MIC [2] | further results |
| --- | --- | --- | --- |
| CCOCCOCC(OC(=O)CCCNC(=O)NC12CC3CC(CC(C3)C1)C2)c1ccccc1 (centres undefined) | 4.2 nM | 95 µg/mL (≈ 201 µM) |  |
| C=CCO[C@H]1CC[C@@H](NC(=O)NC23CC4CC(CC(C4)C2)C3)CC1 | 1.3 nM | > 66 µg/mL |  |
| O=C(Nc1ccc(C(=O)c2ccccc2)cc1)NC12CC3CC(CC(C3)C1)C2 | 1.6 nM | 1.8 µg/mL (≈ 4.81 µM) |  |
| O=C(Nc1ccc(C(F)(F)F)cc1)Nc1ccc(C(F)(F)F)cc1 | 15 nM | 2.18 µg/mL (≈ 6.26 µM) |  |
| COCC(=O)c1ccc(O[C@H]2CC[C@@H](NC(=O)NC34CC5CC(CC(C5)C3)C4)CC2)cc1 | 3.8 nM | 5.51 µg/mL (≈ 12.5 µM) |  |
| O=C(Nc1cccc([N+](=O)[O-])c1)N[C@H]1CC[C@H](OCc2c(F)cccc2F)CC1 | 90 nM | 10.1 µg/mL (≈ 25 µM) |  |
| O=C(Nc1ccc(OCCN2CCOCC2)cc1Cl)NC12CC3CC(CC(C3)C1)C2 | 2.4 nM | > 87 µg/mL |  |
| O=C(NCCCN1CCOCC1)NC12CC3CC(CC(C3)C1)C2 | 610 nM | > 64 µg/mL |  |
| O=C(Nc1cccc(OC(F)(F)C(F)F)c1)NC12CC3CC(CC(C3)C1)C2 | 1.5 nM | 1.4 µg/mL (≈ 3.62 µM) |  |
| CCOC(=O)c1ccc(O[C@H]2CC[C@@H](NC(=O)NC34CC5CC(CC(C5)C3)C4)CC2)cc1 | 1.6 nM | 8.3 µg/mL (≈ 18.8 µM) |  |
| NNC(=O)c1ccncc1 [ISONIAZID] |  | 0.08 µg/mL (≈ 0.583 µM) | log10cfu [3]: 3.63; log10cfu [4]: 5.41 |
| CCCCCO[C@H]1CC[C@H](NC(=O)NC23CC4CC(CC(C4)C2)C3)CC1 |  | 25 µg/mL (≈ 69 µM) | inhibition [5]: 93%; Drug uptake [6]: 128 ng |
| Cc1cccc(NC(=O)NC23CC4CC(CC(C4)C2)C3)c1 | 6.1 nM | 1.1 µg/mL (≈ 3.87 µM) |  |
| O=C(Nc1ccc(OCCN2CCOCC2)c(Cl)c1)NC12CC3CC(CC(C3)C1)C2 | 0.6 nM | 27 µg/mL (≈ 62.2 µM) |  |
| O=C(Nc1cccc(Oc2ccccc2)c1)NC12CC3CC(CC(C3)C1)C2 | 0.9 nM | 2.27 µg/mL (≈ 6.26 µM) |  |
| CCOCCOCCOCCCCCCNC(=O)NC12CC3CC(CC(C3)C1)C2 | 1.2 nM | 82 µg/mL (≈ 200 µM) |  |

| Compound | IC50 [1] | MIC [2] | further results |
| --- | --- | --- | --- |
| O=C(NC12CC3CC(CC(C3)C1)C2)N[C@H]1CC[C@@H](OC2CCCCC2)CC1 | 1.6 nM | > 75 µg/mL |  |
| O=C(Nc1cccc(C(=O)NCCCN2CCOCC2)c1)NC12CC3CC(CC(C3)C1)C2 | 57.9 nM | > 33 µg/mL |  |
| O=C(NCCCCCOCCOCCOCc1ccccc1)NC12CC3CC(CC(C3)C1)C2 | 10.8 nM | 46 µg/mL (≈ 100 µM) |  |
| O=C(Nc1cccc(C(=O)O)c1)NC12CC3CC(CC(C3)C1)C2 |  | 7.8 µg/mL (≈ 24.8 µM) | Activity [7]: Active |
| COC(=O)c1cccc(O[C@H]2CC[C@@H](NC(=O)NC34CC5CC(CC(C5)C3)C4)CC2)c1 | 2.5 nM | > 85 µg/mL | Activity [7]: inactive |
| CC(C)OCCOCCOCCCCCNC(=O)NC12CC3CC(CC(C3)C1)C2 | 4.1 nM | 21 µg/mL (≈ 51.1 µM) |  |
| O=C(Nc1cccc(C(F)(F)F)c1)NC12CC3CC(CC(C3)C1)C2 | 2.4 nM | 0.8 µg/mL (≈ 2.36 µM) |  |
| CCCC(C)OCCOCCOCCCCCNC(=O)NC12CC3CC(CC(C3)C1)C2 (centres undefined) | 6.2 nM | > 91 µg/mL |  |
| COC(=O)c1ccc(NC(=O)NC23CC4CC(CC(C4)C2)C3)cc1O |  | 1.1 µg/mL (≈ 3.19 µM) | concentration at 2 h [8]: 3000 nM; log10cfu [9]: 8.77; Activity [7]: inactive; log10cfu [10]: 7.31 |
| O=C(Nc1ccc(F)c(F)c1F)NC1C2CC3CC(C2)CC1C3 (centres undefined) |  |  | inhibition [5]: 68% |
| COCCOCCCCCNC(=O)NC12CC3CC(CC(C3)C1)C2 | 12.1 nM | 68 µg/mL (≈ 201 µM) |  |
| O=C(NC12CC3CC(CC(C3)C1)C2)N[C@H]1CC[C@H](Oc2ccc(C(=O)O)cc2)CC1 |  | 21 µg/mL (≈ 50.9 µM) | Activity [7]: inactive |
| O=C(Nc1cccc(C(=O)Nc2ccc(N3CCOCC3)cc2)c1)NC12CC3CC(CC(C3)C1)C2 | 74.2 nM | > 95 µg/mL |  |
| O=C(NC1CCCC(C(=O)NN2CCOCC2)C1)NC12CC3CC(CC(C3)C1)C2 (centres undefined) | 25.8 nM | > 84 µg/mL |  |
| O=C(Nc1ccc(O)c(Cl)c1)NC12CC3CC(CC(C3)C1)C2 | 5.1 nM | 2 µg/mL (≈ 6.23 µM) |  |
| O=C(NN1CCOCC1)NC12CC3CC(CC(C3)C1)C2 | 12800 nM | > 56 µg/mL |  |
